Assay results collected from several papers.
Protocols differ between the studies behind these lines.
STING1 H232R: Stimulator of interferon genes protein (STING1, Homo sapiens, UniProt Q86WV6, H232R)

Structure (SMILES)	target	assay	conditions	endpoint	value
Oc1ccc(/C=C/c2cc(O)cc(O)c2)cc1	Troponin C, slow skeletal and cardiac muscles (TNNC1, Human, UniProt P63316)	binding, NMR		Kd	240000 nM
C[C@H]1CCC[C@H](O)CCC/C=C/c2cc(O)cc(O)c2C(=O)O1	Estrogen receptor beta (ESR2, Homo sapiens, UniProt Q92731)	reporter gene, agonist, luciferase		EC50	0.44 nM
CC(=O)SCCNC(=O)CCNC(=O)[C@H](O)C(C)(C)COP(=O)(O)OP(=O)(O)OC[C@H]1O[C@@H](n2cnc3c(N)ncnc32)[C@H](O)[C@@H]1OP(=O)(O)O	CAB1 (Saccharomyces cerevisiae, UniProt Q04430)	enzyme activity, inhibitor		IC50	> 100000 nM
O=C(Nc1ccc(I)cc1)N1CCC(n2c(=O)[nH]c3c(Br)cccc32)CC1	N-glycosylase/DNA lyase (OGG1, Homo sapiens, UniProt O15527)	enzyme activity, inhibitor, fluorescence		IC50	342 nM
CCC(C)c1cccc(C(C)CC)c1O (stereo not drawn)	Potassium/sodium hyperpolarization-activated cyclic nucleotide-gated channel 1 (Hcn1, Mus musculus, UniProt O88704)	ion current, two-electrode voltage clamp	oocytes	IC50	~30000 nM
Nc1ccn([C@@H]2O[C@H](COP(=O)(O)OP(=O)(O)OP(O)(O)=S)[C@@H](O)[C@H]2O)c(=O)n1	virB (Shigella flexneri, UniProt P0A247)	binding, ITC		Kd	14300 nM
CC(C)C[C@@H]1NC(=O)[C@H](Cc2ccc(O)cc2)NC(=O)[C@H](C(C)C)NC(=O)[C@H](Cc2ccc(O)cc2)NC(=O)[C@H](CC(N)=O)NC(=O)[C@H](Cc2ccccc2)N(C)C(=O)[C@@H]2CCCN2C(=O)[C@H](Cc2ccc(O)cc2)NC(=O)[C@H](C(C)C)NC(=O)[C@H](CC(C)C)NC(=O)[C@H](Cc2ccccc2)NC(=O)CSC[C@@H](C(=O)NCC(N)=O)NC1=O	STING1 H232R	ligand displacement, TR-FRET		IC50	38000 nM
NC(=O)CCCC/C=C1\C(=O)OC1CCCCCCCCCc1ccccc1 (stereo not drawn)	Phosphatidylserine lipase ABHD16A (Homo sapiens, UniProt O95870)	enzyme activity, inhibitor		IC50	200 to 500 nM
CC(C)C[C@H](NC(=O)[C@H](Cc1ccccc1)NC(=O)[C@H](Cc1ccc(O)cc1)NC(=O)CNC(=O)[C@H](CCCCN)NC(=O)[C@H](CO)NC(=O)[C@H](CCC(N)=O)NC(=O)CNC(=O)[C@@H](NC(=O)[C@H](CO)NC(=O)[C@@H]1CCCN1C(=O)[C@H](CO)NC(=O)[C@H](CCC(N)=O)NC(=O)[C@H](Cc1ccc(O)cc1)NC(=O)[C@H](CCC(=O)O)NC(=O)[C@H](C)NC(=O)[C@H](CCCCN)NC(=O)[C@@H](N)Cc1ccccc1)C(C)C)C(=O)N[C@@H](Cc1ccccc1)C(=O)N[C@@H](CCCNC(=N)N)C(=O)N1CCC[C@H]1C(=O)N[C@@H](CCCNC(=N)N)C(=O)N[C@@H](CC(N)=O)C(N)=O	Neuromedin-U receptor 1 (NMUR1, Homo sapiens, UniProt Q9HB89)	inositol phosphate, agonist, TR-FRET		EC50	0.45 nM
CCCS(=O)(=O)Nc1ccc(F)c(C(=O)c2c[nH]c3ncc(Br)cc23)c1F	Dual specificity mitogen-activated protein kinase kinase 4 (MAP2K4, Homo sapiens, UniProt P45985)	enzyme activity, inhibitor, ADP detection		IC50	1400 nM
CC(C)[C@@H]1NC(=O)[C@@H]2CCCN2C(=O)[C@H](Cc2ccccc2)NC(=O)CSC[C@@H](C(=O)N[C@@H](Cc2ccc(O)cc2)C(N)=O)NC(=O)[C@H](Cc2c[nH]c3ccccc23)NC(=O)[C@H](CCCCN)NC(=O)[C@H](Cc2ccccc2)N(C)C(=O)[C@H](Cc2ccccc2)NC1=O	STING1 H232R	binding, SPR		Kd	250 nM
N=C(N)NCCC[C@H](N)C(=O)O	Nitric oxide synthase, inducible (Nos2, Mus musculus, UniProt P29477)	cell-free assay		Kd	2600 nM
